From PubChem BioAssay
A selection: hits, their analogues and other compounds. The true share with any hit is near 2.9%.
APOBEC3G inh – APOBEC3G (human) deaminase inhibition. Q9HC16. recombinant A3G, ssDNA deamination FAM/TAMRA fluorescence. inhibition, % at 20 µM. 330,000 tested, 0.28% active;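 active = inhibition of at least 40% at 20 µM, with no more than 30% in the related APOBEC3A deaminase screen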;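 also: plate controls were DMSO wells with A3G for no effect and wells lacking A3G enzyme for full effect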
APOBEC3A inh – blocks human APOBEC3A ssDNA deamination; 330,000 tested, 0.41% active; AID 493011; inhibition, % at 20 µM; recombinant A3A, FAM/TAMRA ssDNA deamination fluorescence; P31941;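 active = at least 40% inhibition at 20 µM here, with at most 30% in a related deaminase screen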;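 also: plate controls were A3A with DMSO for no effect and wells lacking A3A enzyme for full effect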
Target sequence (P31941 whole entry, looked up): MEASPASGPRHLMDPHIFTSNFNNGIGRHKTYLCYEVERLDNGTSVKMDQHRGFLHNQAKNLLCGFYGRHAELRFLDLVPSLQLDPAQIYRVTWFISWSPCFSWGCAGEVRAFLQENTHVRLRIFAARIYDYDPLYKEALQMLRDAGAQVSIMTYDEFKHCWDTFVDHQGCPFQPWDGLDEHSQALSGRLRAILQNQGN
PRMT1 FP inh – PRMT1 (human) inhibition, primary screen | Q99873 | recombinant PRMT1, activity-based probe fluorescence polarization | inhibition, % at 2.79 µM | 370,000 tested, 1.3% active;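 active = inhibition above about 21% made by adding two undisclosed values, limit read from the data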
Target sequence (Q99873 whole entry, looked up): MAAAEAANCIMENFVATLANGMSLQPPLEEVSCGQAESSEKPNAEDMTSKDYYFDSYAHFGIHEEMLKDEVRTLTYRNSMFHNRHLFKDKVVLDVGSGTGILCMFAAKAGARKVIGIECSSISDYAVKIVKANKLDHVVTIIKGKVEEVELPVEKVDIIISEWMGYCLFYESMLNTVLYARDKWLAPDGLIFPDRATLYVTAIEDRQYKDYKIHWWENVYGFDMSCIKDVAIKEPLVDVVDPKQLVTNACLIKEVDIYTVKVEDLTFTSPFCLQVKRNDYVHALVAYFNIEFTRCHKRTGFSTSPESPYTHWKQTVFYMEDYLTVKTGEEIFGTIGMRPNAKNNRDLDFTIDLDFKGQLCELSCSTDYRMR
HCV core dimer – blocks dimerization of HCV core protein. TR-FRET GST/Flag-core106 dimerization, 1536-well. inhibition, % at 5 µM. 300,000 tested, 0.33% active. AID 1899;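 active = inhibition above the mean of all tested compounds plus 3 SD, set per screening campaign, cut at about 45% in these data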
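System – GST-tagged and Flag-tagged HCV core protein residues 1-106 · Repeats – one well for each compound · Technique – TR-FRET 671 and 617 nm emission · Doses – one concentration, 5 µM, in 0.5% DMSO · Times – 4 h, 22.5 °C incubation · Also added – Eu donor and XL665 acceptor anti-tag antibodies · Measure – percent inhibition of core106 dimerization signal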
HCV NS3 hel inh – inhibitors of Hepatitis C virus NS3 helicase. inhibition, % at 10.9 µM. 290,000 tested, 0.56% active. NS3 helicase DNA unwinding, Cy5 molecular beacon fluorescence. AID 1800;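 active = inhibition above the mean of all tested compounds plus 3 SD, set per campaign, cut at about 35% in these data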;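 also: 0% = DMSO wells and 100% = thioflavine S control wells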
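Assay system – hepatitis C virus NS3 helicase domain fragment enzyme · Buffer or medium – MOPS pH 6.5, MgCl2, DTT, Tween20, BSA · Reagent – Cy5/quencher beacon DNA duplex and ATP to start · Compound – single 10.9 µM dose · Timing – 1 h at 25 °C · Technique – Cy5 beacon fluorescence read at start and 1 h · Measure – % inhibition of unwinding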
ABHD5-PLIN5 inh – ABHD5-PLIN5 protein interaction inhibition. inhibition, % at 4 µM. Split G. princeps luciferase complementation, luminescence, 4 h. 360,000 tested, 0.78% active. AID 602281. Q00G26+Q8WTS1;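 active = inhibition above the mean inhibition across every tested compound plus 3 SD, cut at about 22% in these data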;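 also: 0% = DMSO only wells and the 100% control is not disclosed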
PRMT1 inh conf – PRMT1 (human) inhibition, FP confirmation | shares compounds with PRMT1 FP inh | recombinant His-PRMT1, activity-based probe fluorescence polarization | inhibition, % at 2.79 µM | 3,300 tested, 42% active | AID 687036;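 active = mean inhibition across replicates above the hit cutoff derived for the earlier primary screen, cut at about 22% in these data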
* = called active by the depositor; . = no result shown.

SMILES | APOBEC3G inh | APOBEC3A inh | PRMT1 FP inh | HCV core dimer | HCV NS3 hel inh | ABHD5-PLIN5 inh | PRMT1 inh conf
O=C(CCCN1C(=O)/C(=C/c2cccs2)SC1=S)Nc1cccc(C(=O)O)c1 | -4 | -3 | -2 | 4 | 18 | 0 | .
O=C(COC(=O)c1ccc2ncsc2c1)NC(=O)c1ccccc1 | -5 | 3 | 27* | 0 | -10 | -5 | 2
Cc1nc(Cl)c2c(n1)NC1=C(O2)C(=O)CCC1 | -4 | -2 | 36* | -9 | 16 | -1 | 48*
CC(=O)Nc1ccc(SCC(=O)c2c(N)n(Cc3ccccc3)c(=O)n(C)c2=O)cc1 | -3 | -8 | 25* | 0 | 3 | -4 | 18
Cc1sc2ccccc2[n+]1CCC(C)S(=O)(=O)[O-] (centres undefined) | -4 | -3 | 36* | -6 | 7 | 1 | 34*
CCOC(=O)C1=C(C)Nc2ccc(C)cc2S1 | -6 | -4 | 42* | -29 | 4 | -10 | 14
CCOc1ccc(CCN2C(=O)C(=O)N([C@@H](Cc3ccccc3)CN3CCC[C@H]3CN3C(=O)C(=O)NC[C@@H]3Cc3ccccc3)C[C@@H]2Cc2ccc(O)cc2)cc1 | . | . | 3 | . | . | 16 | .
CC1(C(=O)NNC(=O)c2cccc([N+](=O)[O-])c2)CC1(Br)Br (centres undefined) | 5 | 1 | -1 | -11 | 4 | -1 | .
CC1CC(C)C(=O)C(C(CC2CC(=O)NC(=O)C2)OC(=O)CC(=O)c2ccccc2)C1 (centres undefined) | . | . | -1 | . | . | -13 | .
Cc1cc(C)c2oc(C(=O)Nc3ccc(S(=O)(=O)Nc4nccs4)cc3)cc(=O)c2c1 | -7 | -1 | -2 | 7 | 1 | -2 | .
CC(=O)Nc1ccc(SC(C)C(=O)NC(N)=O)cc1 (centres undefined) | -5 | 0 | 39* | -2 | 0 | -3 | 31*
COc1ccc2cc(C3CC(c4ccco4)=NN3S(=O)(=O)c3ccccc3)c(Cl)nc2c1 (centres undefined) | -10 | -6 | 29* | 41 | 4 | -1 | 2
COc1ccc(NC(=O)CSc2nnnn2C2CC2)cc1S(=O)(=O)N1CCOCC1 | -6 | 10 | 38* | . | . | -2 | -2
O=C(Cn1ccnc1[N+](=O)[O-])NCCO | . | . | -3 | . | . | -4 | .
CCCCCCCCn1ccc(=N)cc1 | -7 | 1 | -3 | -1 | 1 | 5 | .
Cc1ccc(/C=C2\CC(C)CC3=C2NC(=S)NC3c2ccc(C)cc2)cc1 (centres undefined) | -6 | 0 | 38* | 13 | -31 | 5 | 30*
Cc1ccc(S(=O)(=O)c2nc(S(C)(=O)=O)sc2N2CCC(C)CC2)cc1 | -7 | -5 | 28* | 11 | -6 | 0 | 1
CCOC(=O)N1C(=O)C[C@](Sc2ccc(OC)cc2)(C(=O)N2CCCC2)[C@H]1c1ccc(OC)cc1 | . | . | 56* | . | . | . | 40*
CCc1oc(C(=O)O)cc1CN(CC)CC | 1 | 1 | 1 | -3 | -4 | 4 | .
Cc1nc2sc(C(c3ccco3)N3CCN(c4cccc(Cl)c4)CC3)c(O)n2n1 (centres undefined) | -3 | 1 | 65* | 39 | 4 | 16 | 1
c1ccc(-c2nn3c(C4COc5ccccc5O4)nnc3s2)cc1 (centres undefined) | . | . | . | . | 7 | . | .
CN(CC(=O)Nc1ccc(F)cc1)C(=O)CCc1nc2sc3c(c2c(=O)[nH]1)CCCC3 | 3 | 7 | 2 | 16 | . | -5 | .
O=C(O)c1cccc(-n2c(O)c(C=C3N=c4ccccc4=N3)sc2=S)c1 | -7 | -4 | 31* | 5 | 32 | -13 | 5
COc1ccc(N(C(=O)c2ccco2)C(C(=O)NC2CCCCC2)c2cccs2)cc1OC (centres undefined) | -10 | -1 | 0 | 4 | -4 | 5 | .
Cc1ccc(C2=NC3(CCCC3)N=C2SCC(=O)Nc2ccc3c(c2)OCCO3)cc1 | -4 | 3 | 55* | 6 | -10 | -34 | 47*
SMILES | APOBEC3G inh | APOBEC3A inh | PRMT1 FP inh | HCV core dimer | HCV NS3 hel inh | ABHD5-PLIN5 inh | PRMT1 inh conf
Cc1sc2nc(CSCC(=O)NC3(C#N)CCCCC3)[nH]c(=O)c2c1C | -4 | 15 | 25* | . | . | -2 | 5
CCC(/C=C1\Sc2ccc(OC)cc2N1CCO)=C\c1sc2ccc(OC)cc2[n+]1CCO | 8 | 8 | 70* | -265 | 5 | 43* | 7
COc1ccc(Cc2nnc(SC(C)C(=O)Nc3ccc(F)cc3Cl)o2)cc1 (centres undefined) | -10 | 1 | 2 | 3 | . | 0 | .
CC(=O)NC(=S)c1c(N)n(Cc2ccccc2)c(=O)n(C)c1=O | -5 | -5 | . | 6 | 11 | . | .
CC(=O)Nc1ccc(S(=O)(=O)N(CC(=O)NCC2CCCO2)Cc2ccccc2Cl)cc1 (centres undefined) | . | . | -4 | . | . | -6 | .
CN1/C(=C/c2cccc[n+]2CCO)Sc2ccccc21 | 41 | 93 | 6 | -17 | 13 | -3 | .
Nc1c(C(=O)c2ccccc2)sc2nsc(SCCN3CCCC3)c12 | 14 | -7 | 27* | 1 | -16 | 1 | 12
CCOC(=O)CCCc1c[nH]c2ccccc12 | -6 | -7 | 0 | -1 | 4 | -9 | .
O=C(OCC(=O)C12CC3CC(CC(C3)C1)C2)c1ccc(O)cc1 | -8 | -4 | 56* | . | . | -3 | -7
CN1/C(=C\C(=O)c2cccnc2)C(C)(C)c2ccccc21 | -4 | -6 | 0 | 6 | -6 | -3 | .
COc1cc(Cn2cc([C@]34C[C@H]5C(=O)N(C)CC(=O)N5[C@H]3N(S(=O)(=O)c3ccccc3)c3ccccc34)c3ccccc32)cc(OC)c1 | . | . | 6 | . | . | . | .
COc1ccc(-c2nc(CSCC(=O)NC3CCCc4ccccc43)c(C)o2)cc1 (centres undefined) | -5 | -3 | 29* | 4 | -7 | 1 | 26*
COc1ccc(N2C(=O)CC(NCc3cccs3)C2=O)cc1 (centres undefined) | -1 | 0 | 51* | -3 | 5 | 7 | 0
CCC1(c2ccccc2)NC(=O)N(CC(=O)Nc2ccc(OC)nc2)C1=O (centres undefined) | 0 | -1 | 58* | 2 | -1 | -3 | 55*
Cc1cccc(S(=O)(=O)c2c(N)n(Cc3ccco3)c3nc4ccccc4nc23)c1 | -8 | 0 | 14 | 17 | 19 | 6 | .
O=C(CC1Sc2ncnn2C1=O)Nc1ccc(Cl)cc1 (centres undefined) | 6 | -8 | 9 | 12 | 13 | . | .
COc1ccc(NC(=O)CN2CCN(S(=O)(=O)N3CCCCCC3)CC2)cc1 | -11 | -3 | -1 | 10 | -1 | 0 | .
COc1ccc(C(=O)CSC#N)cc1OC | -1 | 2 | 41* | -16 | -13 | -19 | 23*
Cc1cc(C)c2nc3sc(=Cc4ccc(-c5ccccc5C(=O)O)o4)c(=O)n3c2c1 | . | . | 6 | . | . | -5 | .
O=C1C(=Cc2ccccc2O)SC(=S)N1CCCN1CCOCC1 | . | . | 68* | . | . | -30 | 83*
CC[n+]1c(C)sc2cc(C)ccc21 | -3 | 23 | 74* | 0 | 2 | -5 | 16
COc1ccc(N2CCN(C(=O)c3cc(N4C(=O)C5C6CCC(C6)C5C4=O)ccc3Cl)CC2)cc1 (centres undefined) | -4 | -1 | 36* | 6 | 6 | -1 | -1
